RAD54 inh = inhibitors of human RAD54 branch migration. Q92698. RAD54 Holliday junction branch migration, FAM/BHQ fluorescence. inhibition, % at 10.4 µM. actives 0.14% (n = 360,000). AID 602329;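 active means mean normalized replicate activity at least 40 and at least half of replicates scoring 40 or more; inconclusive means only one of the two criteria met; inactive means mean below 40 and under half of replicates reaching 40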;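 further: inhibitors cause a drop in the FAM fluorescence signal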
rRNA inh HTS = inhibitors of bacterial rRNA selective over humanized ribosomes | AID 720706 | E. coli WT GFP vs humanized-ribosome RFP mutants, fluorescence, 24 h; active compounds read low; DMSO median 0, no signal -100 | GFP signal change (wild-type ribosome), % (test concentration not listed) | actives 1.6% (n = 350,000);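 active means significant combined selectivity score with lowered wild-type GFP, culture density cut under 30%, mutant RFP and density less affected; inactive means any of these conditions unmet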
E-sel inducer = induces E-selectin expression in human endothelial cells | HUVEC E-selectin immunofluorescence imaging; normalized: neutral wells 0, TNF-alpha wells 100 | activation, % at 7.58 µM | P16581 | actives 0.37% (n = 260,000);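 active means mean E-selectin-positive cell signal at least 10% of the positive control, reached in at least 60% of replicates, without over 20% cell loss; inconclusive means no rule given, readout overlaps actives, possibly toxicity-flagged; inactive means the rest, including those meeting only one limit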
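material = human umbilical vein endothelial cells (HUVEC), E-selectin induction | quantity = 3,000 cells/well | medium = EGM-2 growth medium on 0.1% gelatin-coated wells | technique = immunofluorescence imaging | read-out basis = % PE-positive cells | control set = TNF-alpha positive control, DMSO neutral control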
AF4-AF9 inh = MLL-AF4/AF9 protein interaction inhibition. P42568. AlphaScreen, biotin-AF4 peptide binding to FLAG-AF9. inhibition, % at 10 µM. actives 0.47% (n = 350,000). AID 651704;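 active means every replicate reaching a set inhibition limit, whatever the replicate mean, cut at about 25% in these data; inconclusive means mean inhibition reaches that limit but some replicates miss it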
Target sequence (P42568 whole entry, looked up): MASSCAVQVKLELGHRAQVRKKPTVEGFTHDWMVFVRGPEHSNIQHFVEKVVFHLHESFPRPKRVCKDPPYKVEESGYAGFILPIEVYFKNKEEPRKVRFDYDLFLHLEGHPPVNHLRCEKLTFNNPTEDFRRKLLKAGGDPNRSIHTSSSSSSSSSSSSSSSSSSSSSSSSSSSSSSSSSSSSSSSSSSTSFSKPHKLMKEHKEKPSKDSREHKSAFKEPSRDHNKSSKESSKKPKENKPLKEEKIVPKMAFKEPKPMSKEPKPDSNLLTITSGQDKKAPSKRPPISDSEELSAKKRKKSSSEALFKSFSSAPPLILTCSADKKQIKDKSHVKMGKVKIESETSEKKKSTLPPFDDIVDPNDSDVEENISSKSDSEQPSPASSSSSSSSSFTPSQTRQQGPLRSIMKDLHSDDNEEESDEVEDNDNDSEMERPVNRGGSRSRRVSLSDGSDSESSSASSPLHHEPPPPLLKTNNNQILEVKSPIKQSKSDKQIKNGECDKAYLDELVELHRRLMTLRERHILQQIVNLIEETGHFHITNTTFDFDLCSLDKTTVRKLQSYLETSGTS
RAD52 inh = RAD52 (human) annealing inhibition | P43351 | recombinant RAD52 DNA annealing, FRET fluorescence | inhibition, % at 18.7 µM | actives 0.46% (n = 360,000);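 active means every replicate showing at least 50% inhibition; inconclusive means mean inhibition at least 50% but not in every replicate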
GSIS activator = GLuc luminescence reporter in INS-1E cells, primary screen for activators of glucose-dependent secretion of insulin | INS-1E GLuc reporter insulin secretion, 2-3 h | activation, % at 16.6 µM | actives 0.61% (n = 370,000);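 active means lowest replicate activation of at least 40%, so every replicate reaches that level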
AID977621 = growth inhibition of wild-type GFP E. coli, dose response, H69 mutant RFP, cherry-pick | shares compounds with rRNA inh HTS | E. coli wild-type GFP strain growth, fluorescence, 24 h | activity change, negative = inhibition at 50 µM | 1,900 tested, under 10 active | AID 977621;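 active means Wild-type ribosome reporter drop at least double the humanized mutant ribosome reporter drop, growth loss under a set limit; inconclusive means no clear call, values can overlap the other calls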;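 further: wild-type GFP and H69 mutant RFP strains grown together 50/50 in each well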
AID977628 = growth of wild-type and h24-humanized E. coli strains – h24 mutant RFP vs wild-type GFP, cherry-pick, dose response | shares compounds with rRNA inh HTS | E. coli WT GFP strain growth, fluorescence, 24 h | activity change, negative = inhibition at 50 µM | 1,900 tested, under 10 active | AID 977628;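 active means compound lowering the normal-ribosome reporter at least twice as much as the humanized-ribosome reporter, growth loss under a set limit; inconclusive means no clear call, values can overlap the other calls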;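 further: wild-type GFP and h24 humanized RFP strains co-cultured 1 to 1 per well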
Numbers stand for hits; – = inactive; ? = inconclusive; · = not tested or not shown. Shown are actives, neighbours in structure and some others; about 2.6% of the full set was active somewhere.

SMILES	RAD54 inh	rRNA inh HTS	E-sel inducer	AF4-AF9 inh	RAD52 inh	GSIS activator	AID977621	AID977628
CC1CCCCN1CC(O)COCCC12CC3CC(CC(C3)C1)C2 (stereo unspecified)	–	-28.7	–	–	–	–	–	·
Cc1ccc(Cl)cc1N1CCN(C(=O)c2ccc3nc[nH]c3c2)CC1	·	-45.5	–	–	–	–	–	·
C[C@@H]1CN([C@H](C)CO)C(=O)c2cc(-c3ccc(C(=O)N(C)C)cc3)cnc2O[C@@H]1CN(C)C(=O)c1ccncc1	–	–	–	–	–	–	·	·
Cc1ccc(-n2ncc3c2CCCC3NC(=O)c2ccccc2N2CCOCC2)cc1C (stereo unspecified)	–	–	–	–	–	–	·	·
CCOC(=O)CCCNC(=O)CCNC(=O)c1ccc(OCC)cc1	·	·	·	·	·	–	·	·
COC(=O)C[C@H]1CC[C@@H]2[C@H](COc3ccc(NC(=O)c4cscn4)cc3C(=O)N2C)O1	–	–	–	–	–	–	·	·
O=C(C[C@@H]1CC[C@@H]2[C@H](COC[C@@H](O)CN2Cc2cccc(C(F)(F)F)c2)O1)NCc1ccc(F)cc1	–	–	–	–	–	–	·	·
O=C(C[C@@H]1C=C[C@H](NC(=O)Nc2ccc(C(F)(F)F)cc2)[C@@H](CO)O1)NCc1cccc(F)c1	–	–	–	–	–	–	·	·
O=C(Nc1ccc2c(c1)[C@@H]1C[C@H](CC(=O)N3CCOCC3)O[C@H](CO)[C@@H]1O2)NC1CCCC1	–	–	–	–	–	–	·	·
CN(c1ccc(C(=O)NCc2cccs2)cc1)S(=O)(=O)c1ccccc1	·	-18.2	–	–	–	–	–	–
C[C@H]1CN(C)C(=O)Cc2cc(NS(C)(=O)=O)ccc2O[C@@H]1CN(C)C	·	–	·	·	·	–	·	·
COc1cc2cc(C(=O)Nc3ccc4c(c3)OCCO4)[nH]c2cc1OC	–	-21	·	–	–	–	–	–
COc1ccc(C#Cc2ccc([C@@H]3[C@@H](CO)N4CCCCN(C(=O)Nc5ccc(F)cc5)C[C@H]34)cc2)cc1	–	-48	–	–	–	–	·	?
COc1ccc(C(=O)Cn2c(C)nc([N+](=O)[O-])c2Br)cc1	·	-35.4	–	–	–	–	·	–
C[C@@H]1CN([C@@H](C)CO)C(=O)Cc2cc(NC(=O)CCC(F)(F)F)ccc2O[C@@H]1CN(C)Cc1ccc2c(c1)OCO2	–	–	–	–	–	–	·	·
CC(C)C#Cc1cnc2c(c1)C(=O)N([C@H](C)CO)C[C@H](C)[C@@H](CN(C)C(=O)C1CCC1)O2	–	–	–	–	–	–	·	·
Cc1cc(C(=O)Nc2ccc3ccccc3c2)c(C)o1	–	-22	·	–	–	–	–	–
COc1ccc(NC(=O)N(C)C[C@H]2OCCCC[C@H](C)Oc3ccc(NS(=O)(=O)c4ccc(Cl)cc4)cc3C(=O)N([C@H](C)CO)C[C@@H]2C)cc1	–	–	–	–	–	–	·	·
Cc1cccc(N2Cc3ccc(Br)cc3C2)c1	·	-21	·	–	–	–	–	–
Cc1nn(-c2cccc(Cl)c2)nc1C(=O)O	·	-16.4	·	–	–	–	–	·
Fc1ccc2cc(CCO[C@H]3CCCCO3)ncc2c1	–	–	–	–	–	–	·	·
O=[N+]([O-])c1ccc(-[n+]2nc(-c3ccccc3)nn2-c2ccccc2)cc1	–	-22	–	–	–	–	·	?
Cc1occc1C(=O)Nc1ccc2c(c1)CCC2	·	-13	·	–	–	–	?	?
O=C(CCC(=O)c1cccs1)OCC(=O)c1ccc(Cl)s1	–	-18	·	·	–	–	–	·
C[C@@H]1CN([C@@H](C)CO)C(=O)CCCn2cc(nn2)CO[C@H]1CN(C)S(=O)(=O)c1cccs1	–	–	–	–	–	–	·	·
SMILES	RAD54 inh	rRNA inh HTS	E-sel inducer	AF4-AF9 inh	RAD52 inh	GSIS activator	AID977621	AID977628
COc1cccc(SCC(=O)N2CCN(c3ccccc3)CC2)c1	–	-23	·	–	–	·	–	?
CN(Cc1nnc(-c2ccc(F)cc2)o1)c1ccccc1	–	-25.9	·	–	–	–	–	–
CCOc1ccccc1-n1c(=S)sc2c(=O)n(-c3ccc(C)cc3)c(=S)[nH]c21	·	–	–	–	–	–	·	·
COc1ccccc1CNC(=O)C[C@@H]1C=C[C@H](NC(C)=O)[C@@H](CO)O1	–	–	–	–	–	–	·	·
Cc1cccc(C)c1NC(=O)c1nc(S(=O)(=O)Cc2ccccc2)ncc1Cl	–	–	·	–	–	–	·	·
O=S(=O)(c1cccc(-c2nc3ccccc3s2)c1)N1CCCC1	–	-22.1	·	–	–	–	–	?
C[C@H](CO)N1C[C@H](C)[C@@H](CN(C)Cc2ccncc2)OCc2ccccc2-c2c(n(C)c3ccccc23)C1=O	–	-22	–	–	–	–	–	·
CC1CCCCN1C(=O)C1CCCN(S(=O)(=O)c2cccc3nsnc23)C1 (stereo unspecified)	–	-20	·	–	–	–	–	?
O=C(C[C@H]1CC[C@@H]2[C@H](COC[C@H](O)CN2C(=O)c2ccccc2)O1)Nc1ccc(-c2ccccc2)cc1	–	–	–	–	–	–	·	·
O=C(COc1cc(F)ccc1[N+](=O)[O-])NCCCc1ccccc1	·	-27.4	–	–	–	–	–	–
CCn1c(-c2cc(-c3ccc(OC(C)C)cc3)nc3ccccc23)n[nH]c1=S	–	-28.5	·	–	–	·	·	?
COc1ccccc1CN(C)CC(=O)Nc1ccc(Cl)cc1F	·	–	–	–	–	–	·	·
O=C(NCCc1ccccc1)c1[nH]c(C(F)(F)F)nc1-c1ccccc1	–	–	–	–	–	–	·	·
C[C@@H]1CN([C@@H](C)CO)C(=O)Cc2cc(NC(=O)CCCN(C)C)ccc2O[C@@H]1CN(C)S(=O)(=O)c1ccc(Cl)cc1	·	–	–	–	–	–	·	·
COc1ccc(NC(=O)Nc2cccc3c2O[C@@H](CN(C)S(=O)(=O)c2ccc(Cl)cc2)[C@H](C)CN([C@@H](C)CO)C3=O)cc1	–	–	–	–	–	–	–	·
O=C(Nc1cccc2ccccc12)c1ccc([N+](=O)[O-])o1	–	-19	?	–	–	–	?	·
CCS(=O)(=O)NCC[C@@H]1CC[C@@H](NS(=O)(=O)c2cccc(Cl)c2)[C@H](CO)O1	–	–	–	–	–	–	·	·
O=C(CCC(=O)c1cccs1)OCC(=O)c1ccc(F)cc1	–	–	–	–	–	–	·	·
CC(C)C#Cc1ccc([C@H]2[C@H](CO)N3C(=O)CN(C(=O)NC4CCCCC4)C[C@@H]23)cc1	·	–	–	·	–	–	·	·
O=S(=O)(NCc1cc(-c2ccccc2)no1)c1ccccc1Cl	·	-20.8	·	–	–	–	–	–

Screening results deposited in PubChem BioAssay by Broad Institute.
